# Measurements collected from several papers.
# Compare with care: the assays were run in different laboratories.
# Effect on: metabolic stability
# Species: human
SMILES,sample,concentration,pH,quantity,result
CNS(=O)(=O)c1ccc(Nc2ncc(C(F)(F)F)c([C@H]3CC[C@@](C)(O)CC3)n2)c(C)c1,liver microsomes,1 µM,,scaled CLint,< 14 mL/min/kg
C[C@H](O)c1cnc(NS(=O)(=O)c2ccc(Cl)c(Cl)c2)nc1,hepatocytes,1 µM,,hepatocyte CLint,< 3 µL/min/10⁶ cells
NCCOCC(=O)N1CCC[C@H](C(=O)NCc2nc(-c3ccc(C(F)(F)F)cc3)cs2)C1,hepatocytes,0.5 µM,,scaled CLint,< 3.4 mL/min/kg
Cc1cc(S(=O)(=O)NC2CCC(CC3CCN(c4ccc(C5CCC(=O)NC5=O)cc4)CC3)CC2)ccc1Nc1ncc(C(F)(F)F)c(N2CCC[C@](C)(O)C2)n1 (stereo partly drawn),liver microsomes,1 µM,,scaled CLint,17 mL/min/kg
CCOCC(=O)N1CCC[C@H](C(=O)NCc2nc(-c3ccc(C)nc3)cs2)C1,liver microsomes,0.5 µM,,scaled CLint,11 mL/min/kg
Cc1cc(S(=O)(=O)N[C@]2(C)C[C@H](N3CCN(CC4CCN(c5ccc6c(c5F)n(C)c(=O)n6C5CCC(=O)NC5=O)CC4)CC3)C2)ccc1Nc1ncc(C(F)(F)F)c(N2CCC[C@](C)(O)C2)n1 (stereo partly drawn),liver microsomes,1 µM,,scaled CLint,251 mL/min/kg
COCC(=O)N1CCC[C@H](C(=O)NCc2nc(-c3ccccc3)cs2)C1,liver microsomes,0.5 µM,,microsomal CLint,< 7 µL/min/mg
O=c1c2ccc(OC3CCNCC3)cc2[nH]c2cc(F)cc(Cl)c12,liver microsomes,1 µM,pH 7.4,microsomal CLint,13.9 µL/min/mg
Cc1cc(S(=O)(=O)N[C@H]2C[C@H](CN3CCN(c4ccc(C5CCC(=O)NC5=O)c(Cl)c4)CC3)C2)ccc1Nc1ncc(C(F)(F)F)c(N2CCC[C@](C)(O)C2)n1 (stereo partly drawn),liver microsomes,1 µM,,scaled CLint,21 mL/min/kg
Cc1ccc(-c2csc(CNC(=O)[C@H]3CCCN(C(=O)[C@H]4CCC(C)(C)O4)[C@H]3C)n2)cn1,liver microsomes,0.5 µM,,microsomal CLint,155 µL/min/mg
O=c1c2cccc(Oc3ccc(OC(F)(F)F)cc3)c2[nH]c2cc(Cl)cc(F)c12,liver microsomes,1 µM,pH 7.4,microsomal CLint,6.75 µL/min/mg
COCC(=O)N1CCC[C@H](C(=O)NCc2nc(-c3ccc(OC(F)(F)F)cc3)cs2)C1,liver microsomes,0.5 µM,,microsomal CLint,37 µL/min/mg
Cc1cc(S(=O)(=O)NC2CC(N3CCN(CC4CCN(c5cccc6c5n(C)c(=O)n6C5CCC(=O)NC5=O)CC4)CC3)C2)ccc1Nc1ncc(C(F)(F)F)c(N2CCC[C@](C)(O)C2)n1 (stereo partly drawn),liver microsomes,1 µM,,scaled CLint,< 14 mL/min/kg
CNc1ccc(C(N)=O)cn1,hepatocytes,1 µM,pH 7.4,hepatocyte CLint,3 µL/min/10⁶ cells
CNS(=O)(=O)c1ccc(Nc2ncc3cc(Cl)c(=O)n(C4CCCC4)c3n2)c(C)c1,liver microsomes,1 µM,,scaled CLint,100 mL/min/kg
CC(C)(C)OC(=O)N1CCC(Oc2ccc3c(=O)c4c(Cl)cc(F)cc4[nH]c3c2)CC1,liver microsomes,1 µM,pH 7.4,microsomal CLint,7.13 µL/min/mg
COCC(=O)N1CCC[C@H](C(=O)NCc2nc(-c3ccc(C#N)cc3)cs2)C1,liver microsomes,0.5 µM,,scaled CLint,12 mL/min/kg
CCCN(CCC)CCCOc1ccc2c(=O)c3c([nH]c2c1)CCCC3,liver microsomes,1 µM,pH 7.4,microsomal CLint,37.1 µL/min/mg
CCOCC(=O)N1C2CCC(C(=O)NCc3nc(-c4ccc(C#N)cc4)cs3)C1CC2 (stereo not drawn),liver microsomes,0.5 µM,,microsomal CLint,42 µL/min/mg
CCN(CC)CCOc1ccc2c(=O)c3c([nH]c2c1)CCCC3,liver microsomes,1 µM,pH 7.4,microsomal CLint,6.65 µL/min/mg
C[C@H](O)c1ccc(NS(=O)(=O)c2ccc(OCC3CCC3)c(Cl)c2)c2nn(C)cc12,hepatocytes,1 µM,,hepatocyte CLint,167 µL/min/10⁶ cells
O=c1c2ccc(OCc3cccc(OC(F)(F)F)c3)cc2[nH]c2ccc(Cl)c(F)c12,liver microsomes,1 µM,pH 7.4,microsomal CLint,1.24 µL/min/mg
N[C@H](COCC(=O)N1CCC[C@H](C(=O)NCc2nc(-c3ccc(C(F)(F)F)cc3)cs2)C1)c1ccccc1,liver microsomes,0.5 µM,,microsomal CLint,80 µL/min/mg
CC(C)(C)OC(=O)N1CCC(Oc2ccc3c(=O)c4c(F)cc(Cl)cc4[nH]c3c2)C1 (stereo not drawn),liver microsomes,1 µM,pH 7.4,microsomal CLint,17.3 µL/min/mg
Cc1cc(S(=O)(=O)NC2CC(N3CCN(CC4CCN(c5cccc6c5n(C)c(=O)n6C5CCC(=O)NC5=O)CC4)C4(CC4)C3)C2)ccc1Nc1ncc(C(F)(F)F)c(N2CCC[C@](C)(O)C2)n1 (stereo partly drawn),liver microsomes,1 µM,,scaled CLint,34 mL/min/kg
O=c1c2c([nH]c3cc(OCc4ccc(OC(F)(F)F)cc4)ccc13)CCCC2,liver microsomes,1 µM,pH 7.4,microsomal CLint,36.5 µL/min/mg
Cc1cc(S(=O)(=O)NC2CC(N3CCN(CC4CCN(c5ccc(NC6CCC(=O)NC6=O)cc5C)CC4)CC3)C2)ccc1Nc1ncc(C(F)(F)F)c(N2CCC[C@](C)(O)C2)n1 (stereo partly drawn),liver microsomes,1 µM,,scaled CLint,15 mL/min/kg
